# Source: the EternaBench riboswitch data
# Tested on: MS2 coat protein
# Test: apparent Kd, MS2 coat protein; higher = weaker binding; RNA-MaP array
# How it was run: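 Fluorescently labeled MS2 coat protein, from 1.5 nM to 3 μM, was incubated at room temperature with designed RNAs transcribed on an Illumina sequencing chip from sequenced DNA templates. Times ran from 0.8–1.5 h at the lowest concentrations to 10–20 min at the highest, in Tris-HCl pH 7.5 buffer with KCl, MgCl2, BSA, DTT, tRNA and Tween20, with or without input ligand. Each apparent Kd is the median of per-cluster binding-curve fits, and designs with fewer than 10 measured clusters were excluded.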
# [1] = designed as: OFF switch for flavin mononucleotide, no ligand
# [2] = ligand present: flavin mononucleotide, designed as: OFF switch for flavin mononucleotide
# [3] = designed as: ON switch for flavin mononucleotide, no ligand
# [4] = ligand present: flavin mononucleotide, designed as: ON switch for flavin mononucleotide
# [5] = designed as: OFF switch for theophylline, no ligand
# [6] = ligand present: theophylline, designed as: OFF switch for theophylline
# [7] = designed as: ON switch for tryptophan, no ligand
# [8] = ligand present: tryptophan, designed as: ON switch for tryptophan
Sequence,apparent Kd [1],apparent Kd [2],apparent Kd [3],apparent Kd [4],other results
AUCGGCGCACAGAAGGGACGAUCAAACUGCUGAUCACAUGAGGAUCACCCAUGUUGUUUGGAUAGUCAGGAUAUGUUGACCAUG,17.6 nM,16 nM,,,
UACUCACAUGAGGAUCACCCAUGUUGUCUCAAGAUAGGAUAUGACUGGCUAUGCAUCGGUUCAGAAGGAUCUUCUA,,,19.7 nM,11.3 nM,
CUUUGUGGCCAAGGAUAUCCUGGCACAGUACAUGAGGAUCACCCAUGUCGAAGACAUGGUCGUACGGAGAAGGUGGGCACCCUC,,,511 nM,,
UCGAUGGUACCCGAUACCAGCAAUACAUCACAGACCUGAUACAUGAGGAUCACCCAUGUGUGCCCUUGGCAGCGGGUCCUGAAAA,,,,,apparent Kd [5]: 17.8 nM; apparent Kd [6]: 38.1 nM
AUCACAACCAAGAAGGGUCAGAUAACUCGAGAGACAGGAUAUUGAACAACAUAGUCAACAUGAGGAUCACCCAUGUAAAAUAAA,,,54 nM,24.2 nM,
ACGAGAGCCCAGAAGGACACGGGAUACUCACAAGCAUUCUGGACAUGAGGAUCACCCAUGUGUAUGUAGGAUAUGGGAGUUGCG,,,31 nM,15.2 nM,
ACCGUGUCAGGAUAUCGGGUAUUCUUCCGUAUAAUACCAGCCGAGAAGGGACAUGAGGAUCACCCAUGUGGACA,33.2 nM,57.8 nM,,,
UAGCGACAUGAGGAUCACCCAUGUCCCGGCUACUAAGGAUAUGCAGUGAUUGAAAGGAAGGCAGAAGGUAGUGCAG,,,25.3 nM,12.7 nM,
CCAUGUAAUGUAAGGAUAUUCCAGGUAAUUACUUUGAAGAAGGUACAUGAGGAUCACCCAUGUGGAAACGAAUG,18.6 nM,64.5 nM,,,
CAAGGGAAUACAGGAUAUUGCUGGAGUUGGGCGAGACAUGAGGAUCACCCAUGUUAUGCUAUAGUCAAGAAGGGUAUCUCGAGG,18.5 nM,13 nM,,,
UACAUGAGGAUCACCCAUGUUUAUUGGUAGAACGGAUAAUGGGAGGAUAUGAACCGAUCAGAUCAUCAGAAGGCCCUUAAUGGG,,,29 nM,20 nM,
CAUACAUAACAUGAGGAUCACCCAUGUGACUCACUCUGAAAGCAGGAUAUAUUCGGUAAGCUACGAUAGAAGGGCUAUGCGUAA,42.2 nM,31.3 nM,,,
AUGAAAAGUACAGGAUAUAUAUAAACACAAAACGGACAUGAGGAUCACCCAUGUUGACGUUGUCAAUAGAAGGGUACCAACACA,,,26.1 nM,10.7 nM,
AACUGUAAUACAAGAACAUGAGGAUCACCCAUGUGUCGCGCAGAGGAUAUACUGGUUCGCUGUCCGUAGAAGGCUGAGCACAUG,,,33.9 nM,23.9 nM,
CUCUACAUGAGGAUCACCCAUGUAUUAAUACAACUGGGUGCUAGAAGGUGCACUUAAGAAUAGGGCAAGGAUAUAGACCGUUCA,158 nM,77.4 nM,,,
AUGUCACAUGAGGAUCACCCAUGUAUGGAUACCAGUUUAGUGAAUAACCCUUGGCAGCCAAGGAUGCGACAGAAAUCCGGAAAAC,,,,,"apparent Kd (designed as: ON switch for theophylline, no ligand): 21.3 nM; apparent Kd (ligand present: theophylline, designed as: ON switch for theophylline): 21.1 nM"
AGCUCGUAGACAUGAGGAUCACCCAUGUAGAUCAAGAAAUUCAAGGAUAUUGGGAGUAAGCCGUGCAAGAAGGUGAGACUAGAU,,,57 nM,45.2 nM,
UCGACAUCAGGAUAUACGAUGGAGUAGUUACGAGUAUCACGACAUGAGGAUCACCCAUGUAGAAGGGAUCGUCC,21.4 nM,17.7 nM,,,
CUUGUACAUGAGGAUCACCCAUGUGUCCGUAUCAAAGGAUAUAGCAUAUUCGCAGUGGUGCUAGAAGGUUGUAUAC,,,20.9 nM,10.5 nM,
GUGAUGCCUUACACAUGAGGAUCACCCAUGUGGUGUAAGCGUAGAAGGUGAAUAUAUUCCAUAGUCAAGGAUAUACGAACAAUC,12.2 nM,11.5 nM,,,
CGGCGCUUAGGAUAUUAGAGAUGCAACAUGAGGAUCACCCAUGUGAUGAGGGUUGGCAGCUAAGAAGGAAGCAUCC,86 nM,61.5 nM,,,
AAGAACAUGAGGAUCACCCAUGUGAUCGUUCGAGGACCGGUACGGCCGCCACUCGGACCUGUGUCCAGGCACGGGCCGACGCGAC,,,,,apparent Kd [7]: 77.8 nM; apparent Kd [8]: 38.2 nM
GCUAUAUUUGAGAAGGGAGGAUGCUUCACAGAGCUUAGACCAGACAUGAGGAUCACCCAUGUGCCUCAGGAUAUCAAUAUCGAU,,,27.3 nM,8.5 nM,
AAAGACGACCAGAAGGAGCCGCCACAUGAGGAUCACCCAUGUAUGCAAAGAUAACUGGGUUAACGCUAGGAUAUGGUGGAGAAA,63.5 nM,44.1 nM,,,

Sequence,apparent Kd [1],apparent Kd [2],apparent Kd [3],apparent Kd [4],other results
CAAAUGUGCACUCGUGAUACAUGAGGAUCACCCAUGUCAACUAAGGAUAUCUGGAAGUCACAUCGAGAGAAGGUAGCGUACCCU,10.5 nM,9.44 nM,,,
CGCCCGAAAGGAUAUACAUGAGGAUCACCCAUGUUUCUAGCAAAAUGACCCUCAAUUCGUAGAAGGUUCCGAGU,32.6 nM,36.1 nM,,,
UAUAAGGAAGGAUAUAGGCUGCAAAACAUGAGGAUCACCCAUGUGAACCGACGACGCCAACUAGAAGGUCCCUAUG,13.5 nM,12.9 nM,,,
UAACAUGAGGAUCACCCAUGUAACCAUCUCCAAGUCGGUAGGCAGGAUAUGUACAUAAUGGAAGAACAGAAGGGCCGGUCCGAG,,,31.1 nM,9.9 nM,
CUGCUCUGUACUGAAGGAGAUACAUGAGGAUCACCCAUGUGCAGAAGGUGCUCAUUAAUAAUCGGCAAGGAUAUGCGGGCUUGA,,,925 nM,390 nM,
ACAUCCACCAAGAAGGCUGGUGCGGCACUUAAGUCGUUCACAUGAGGAUCACCCAUGUCGUAUACAGAGGAUAUUGAGGUUUUC,39.1 nM,38.7 nM,,,
GACCAUCACCAGAAGGUCCUCCACCAGCGAGAUCCGACAUGAGGAUCACCCAUGUACUGUGGAUGGAAGGAUAUGGAAGGCUCU,46.9 nM,116 nM,,,
GACAGAAGGUAGAAGGUGGUUCUCCUCACCCACUUUGAGGACAUGAGGAUCACCCAUGUCAAAACCAAGGAUAUACUACGUCGU,,,89.8 nM,18.2 nM,
UAGCGACAUGAGGAUCACCCAUGUGAGGAUAUGAAGUCUAUAACACAAGCUAAUGAAGACAGAAGGCACAUGAG,66.8 nM,59.3 nM,,,
UAUCGGGCAGGAUAUACAUGCGAUUACACUCUUCGGAAAGUACAUGAGGAUCACCCAUGUAGAAGGGCCAAGUG,10.4 nM,11 nM,,,
UGUGGGUCCGAAGAUACCAGCCAGCACAGCAUGUGUUUAAACAUGAGGAUCACCCAUGUCGGCCCUUGGCAGCUUGGUUUGGACG,,,,,apparent Kd [5]: 15.5 nM; apparent Kd [6]: 12.1 nM
CCAUGAAGCGAGGAUAUUCUCACUGCCAAGUUGGAAGAAGGCGCUACAUGAGGAUCACCCAUGUAGUCAGUCCG,5.07 nM,5.32 nM,,,
GAUAGGUGAGGAUAUGUGAGUGAUCACAUGAGGAUCACCCAUGUUGACUCAUGUUGGCUUACAGAAGGCACAGGAA,137 nM,97.2 nM,,,
UGAUGUAACAGAGGAUAUCACUCAAAUGCGGGCAUGUCGCACAUGUACAUGAGGAUCACCCAUGUUGAGAAGGCUGUGGUGCAA,,,145 nM,47.5 nM,
CCAUGGAGGACUGAGGAUAUUCGCAUAAGCACAUGAGGAUCACCCAUGUCAGAAAUAAAUCUCUAGAAGAAGGCAGCGCUAAGACA,,,12.9 nM,13.2 nM,
GAGCGCAGUUUACAACAUACUAACACAGAUACCAGAAAUUUUAUGUUCCCUUGGCAGCUGACAACAUGAGGAUCACCCAUGUGCU,,,,,apparent Kd [5]: 17.1 nM; apparent Kd [6]: 17.7 nM
UAACGUAGCCGAGGAUAUAGUAGCGAUCAACAGAAACAUGAGGAUCACCCAUGUGCCACAAAAGACUAGAAGGCGGGCAACCCA,,,15.4 nM,11.2 nM,
AACGUACAUGAGGAUCACCCAUGUGAGGAUAUGCCUAAAGAGUUCUAAGCAUCCAAGGGCAGAAGGCACAUGAA,99.1 nM,140 nM,,,
GAUUGCGGUGUGAGGAUAUCUGUUUAACAAAAGCCAGAGAAGGCACAUGAGGAUCACCCAUGUAGAUGCCGGCC,8.38 nM,10.5 nM,,,
CGGCUCAUAAUGGAUACCAGUCCAGCAUAGAAACCUUGACACAUGAGGAUCACCCAUGUUGACCCUUGGCAGCCAUUGAUCAUAC,,,,,apparent Kd [5]: 22.4 nM; apparent Kd [6]: 133 nM
GGGUUACUCUAUGAUACCAGUUCCAUGCCGAAACCUGUGUACAUGAGGAUCACCCAUGUGAACCCUUGGCAGCAUUAAUCAACUG,,,,,apparent Kd [5]: 97.5 nM; apparent Kd [6]: 258 nM
CGGUGACAUGAGGAUCACCCAUGUAAGGAUAUACCGGUUGAAGAUAAUAGCGACGGCGGAAGAAGGUACCUACA,32 nM,25.9 nM,,,
UGGGUUACCUCAGGAUAUCGCCUUGUACAUGAGGAUCACCCAUGUAGUAUCGGCCGUGUGUGCAUCGAGAAGGGAGUAACCUUC,75.2 nM,53.5 nM,,,
CGCGAGACGGCGGCCGCCACUUGUUGUUGGAAACUCGAGUUACAUGAGGAUCACCCAUGUCCUUAAAGGACCGGGCCGUAAGUAA,,,,,apparent Kd [7]: 226 nM; apparent Kd [8]: 164 nM
